“Also recorded” adds a separate entry of the source.
Experiments:
[1] = test system: zebrafish Mc4r; conditions: 2013, cited from earlier work
[2] = test system: Mc2r and Mc5r orthologs; conditions: ref Thomas et al., 2018, Dores et al., Barney et al., 2019; cited from earlier work
[3] = test system: hMc2r; conditions: ref Metherell et al., 2005; Sebag and Hinkle, 2007; cited from earlier work
[4] = test system: gMc1r/gMrap1; test: cAMP-reporter gene assay, gMc1r co-expressed with gMrap1; format: cell-based, spotted gar (Lepisosteus oculatus); conditions: Fig. 3A, vs gMc1r alone; for effect of gMrap1 co-expression on Vmax value: hACTH(1–24) p < 0.001, NDP-MSH p = 0.02, T-test; for effect of gMrap1 co-expression on ligand sensitivity: p = 0.90 (hACTH(1–24)), p = 0.92 (NDP-MSH)
Outline: (§1)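 CHO cells (F12K, 10% FBS, 37 °C, 5% CO2) nucleofected with 2 μg each of gar receptor cDNA, with or without gar Mrap1 or Mrap2, plus CRE-luciferase. After 48 h, stimulated 4 h at 37 °C in serum-free medium with hACTH(1–24) 10−13–10−6 M or NDP-MSH 10−12–10−6 M. Luminescence read after a 5 min luciferase reagent step. Medium-only background subtracted. EC50 from Michaelis-Menten fits; triplicates.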

[5] = test system: gMc5r/gMrap1; test: cAMP-reporter gene assay, gMc5r co-expressed with gMrap1; format: cell-based, spotted gar (Lepisosteus oculatus); conditions: Fig. 6A, 6B, vs gMc5r alone; for effect of gMrap1 co-expression on Vmax: hACTH(1–24) p = 0.44, NDP-MSH p = 0.01, T-test; for effect of gMrap1 co-expression on ligand sensitivity: hACTH(1–24) p = 0.5, NDP-MSH p = 0.64
Outline: as §1

[6] = test system: gMc5r; test: cAMP-reporter gene assay, gMc5r expressed alone; format: cell-based, spotted gar (Lepisosteus oculatus); conditions: p = 0.07, T-test
[7] = test system: gMc4r; test: cAMP-reporter gene assay, gMc4r expressed alone; format: cell-based, spotted gar (Lepisosteus oculatus); conditions: p = 0.11
Outline: as §1

[8] = test system: gMc2r/gMrap1; test: cAMP-reporter gene assay, gMc2r co-expressed with gMrap1; format: cell-based, spotted gar (Lepisosteus oculatus)
Outline: as §1

[9] = test system: hMc2r/mMrap1; conditions: ref Liang et al., 2011; cited from earlier work
[10] = test system: gMc3r; test: cAMP-reporter gene assay, gMc3r expressed alone; format: cell-based, spotted gar (Lepisosteus oculatus); conditions: p = 0.03
[11] = test system: gMc4r/gMrap1; test: cAMP-reporter gene assay, gMc4r co-expressed with gMrap1; format: cell-based, spotted gar (Lepisosteus oculatus); conditions: Fig. 5A, vs gMc4r alone; for effect of gMrap1 co-expression on ligand sensitivity: p = 0.49 (hACTH(1–24)), p = 0.98 (NDP-MSH)
Outline: as §1

[12] = test system: gMc3r/gMrap1; test: cAMP-reporter gene assay, gMc3r co-expressed with gMrap1; format: cell-based, spotted gar (Lepisosteus oculatus); conditions: Fig. 4A, vs gMc3r alone; for effect of gMrap1 co-expression on ligand sensitivity: p = 0.49 (hACTH(1–24)), p = 0.98 (NDP-MSH)
Outline: as §1

[13] = test system: gMc5r/gMrap2; test: cAMP-reporter gene assay, gMc5r co-expressed with gMrap2; format: cell-based, spotted gar (Lepisosteus oculatus); conditions: Fig. 6A, 6B, vs gMc5r alone; for effect of gMrap2 co-expression on Vmax: hACTH(1–24) p = 0.001, NDP-MSH p = 0.007, T-test; for effect of gMrap2 co-expression on ligand sensitivity: hACTH(1–24) p = 0.5
Outline: as §1

[14] = test system: mouse Mc4r; conditions: activation by NDP-MSH; ref Asai et al., 2013; cited from earlier work
[15] = test system: gMc3r/gMrap2; test: cAMP-reporter gene assay, gMc3r co-expressed with gMrap2; format: cell-based, spotted gar (Lepisosteus oculatus); conditions: Fig. 4B, vs gMc3r alone; for effect of gMrap2 co-expression on Vmax value: hACTH(1–24) p – 0.99, NDP-MSH p > 0.001 (so in the source), T-test; for effect of gMrap2 co-expression on ligand sensitivity: p = 0.98 (both ligands)
[16] = test system: gMc1r; test: cAMP-reporter gene assay, gMc1r expressed alone; format: cell-based, spotted gar (Lepisosteus oculatus); conditions: comparison of EC50 values, p < 0.001
[17] = test system: gMc4r/gMrap2; test: cAMP-reporter gene assay, gMc4r co-expressed with gMrap2; format: cell-based, spotted gar (Lepisosteus oculatus); conditions: Fig. 5B; vs gMc4r alone; p < 0.001 (both ligands); T-test
[18] = test system: gMc1r/gMrap2; test: cAMP-reporter gene assay, gMc1r co-expressed with gMrap2; format: cell-based, spotted gar (Lepisosteus oculatus); conditions: Fig. 3B, vs gMc1r alone; for effect of gMrap2 co-expression on Vmax value: hACTH(1–24) P = 0.43, NDP-MSH p = 0.42, T-test; for effect of gMrap2 co-expression on ligand sensitivity: p = 0.12 (hACTH(1–24)), p = 0.28 (NDP-MSH)
Outline: as §1

[19] = test system: gMc2r; test: cAMP-reporter gene assay, gMc2r expressed alone; format: cell-based, spotted gar (Lepisosteus oculatus); conditions: Fig. 2A; CHO cells, CRE-Luciferase, 4 h at 37 °C, 10^−13M to 10^−6M; n = 3
Outline: as §1

[20] = test system: Gallus gallus (chicken; c) Mc5r with cMrap1; conditions: ref Thomas et al., 2018; cited from earlier work
[21] = test system: gMc2r/gMrap2; test: cAMP-reporter gene assay, gMc2r co-expressed with gMrap2; format: cell-based, spotted gar (Lepisosteus oculatus); conditions: Fig. 2A, CHO cells, CRE-Luciferase, 4 h at 37 °C, 10^−13M to 10^−6M, n = 3
Outline: as §1

Substance	effect of gMrap1 co-expression on Vmax value [4]	effect of gMrap1 co-expression on ligand sensitivity [4]	effect of gMrap1 co-expression on Vmax [5]	effect of gMrap1 co-expression on ligand sensitivity [5]	efficacy of hACTH(1–24) compared with NDP-MSH [7]	effect of gMrap1 co-expression on Vmax value [11]	effect of gMrap1 co-expression on ligand sensitivity [11]	effect of gMrap1 co-expression on Vmax value [12]	effect of gMrap1 co-expression on ligand sensitivity [12]	effect of gMrap2 co-expression on Vmax [13]	effect of gMrap2 co-expression on ligand sensitivity [13]	effect of gMrap2 co-expression on Vmax value [15]	effect of gMrap2 co-expression on ligand sensitivity [15]	effect of gMrap2 co-expression on Vmax [17]	effect of gMrap2 co-expression on Vmax value [18]	effect of gMrap2 co-expression on ligand sensitivity [18]	other results
ACTH																	effect of Mrap2 co-expression on sensitivity for activation by ACTH ([1]; ref Josep Agulleiro et al.): sensitivity for activation by ACTH increases as well; effect of Mrap1 co-expression on sensitivity to stimulation by ACTH [2]: enhanced sensitivity to stimulation by ACTH; stimulation of hMc2r/Mrap1 by ACTH [3]: in the correct configuration to be stimulated by ACTH
Nle^4, D-Phe^7-α-MSH [NDP-MSH]	decrease in the Vmax value	had no effect on sensitivity to stimulation; also recorded: no effect on the sensitivity of gMc1r	increase in Vmax	had no effect on sensitivity to stimulation; also recorded: no effect, either positive or negative, on the sensitivity of the receptor	can be activated with equal efficacy	no effect on the Vmax value	had no effect on sensitivity to stimulation; also recorded: no statistical effect on the sensitivity of gMc4r	no effect on the Vmax value	had no effect on sensitivity to stimulation	increase in Vmax	did not increase sensitivity; also recorded: no effect, either positive or negative, on the sensitivity of the receptor	decrease in the Vmax value	no effect either positive or negative on the sensitivity of gMc3r	statistically higher than the Vmax for the dose response curve when gMc4r was expressed alone; also recorded: comparable in magnitude to the Vmax value for the gMc4r/gMrap2 cells stimulated hACTH(1–24); also recorded: the amplitude of stimulation (Vmax) also increased for both ligands	no effect on the Vmax value	no effect, in either a positive or negative manner, on the sensitivity of gMc1r	EC50 of NDP-MSH compared with hACTH (1–24) [6]: not statistically different from stimulation with hACTH (1–24); effect of Mrap2 co-expression on ligand sensitivity ([1]; activation by NDP-MSH, ref Sebag et al.): enhances ligand sensitivity of the receptor to activation by NDP-MSH; activation of gMc2r/gMrap1 by NDP-MSH ([8]; Fig. 2B, CHO cells, 4 h at 37 °C, 10^−12M to 10^−6M, n = 3): low level of activation (only at 10^−7M and 10^−6M); also recorded: activation was observed, but only at concentrations of 10^−7 M and 10^−6M; also recorded: weak activation only at 10 ^7M and 10^−6M; also recorded: could be activated to a limited degree by NDP-MSH at concentrations of 10^−7M and 10^−6M; degree of stimulation relative to stimulation at saturation by hACTH(1–24) ([8]; NDP-MSH at 10^−6 M vs 10^−9M hACTH(1–24), Fig. 2B): roughly 40%; response to NDP-MSH [9]: did not evoke a response; sensitivity to NDP-MSH compared with hACTH(1–24) [10]: higher sensitivity for stimulation by NDP-MSH than by stimulation with hACTH(1–24); effect of Mrap2 co-expression on ligand sensitivity [14]: enhances ligand sensitivity of the receptor to activation by NDP-MSH; sensitivity to NDP-MSH compared with hACTH(1–24) [16]: much more sensitive to stimulation by NDP-MSH than to stimulation by hACTH(1–24)
hACTH(1–24): Human (h) ACTH(1–24), purchased from Sigma-Aldrich; 96% primary sequence identity with gACTH(1–24)	decrease in the Vmax value	had no effect on sensitivity to stimulation	no change in the Vmax value	had no effect on sensitivity to stimulation; also recorded: negligible shift in sensitivity; also recorded: no effect, either positive or negative, on the sensitivity of the receptor	can be activated with equal efficacy	no effect on the Vmax value	had no effect on sensitivity to stimulation; also recorded: no statistical effect on the sensitivity of gMc4r	no effect on the Vmax value	had no effect on sensitivity to stimulation	increase in the Vmax value	did not affect sensitivity; also recorded: no effect, either positive or negative, on the sensitivity of the receptor	no effect on the Vmax value	no effect either positive or negative on the sensitivity of gMc3r	statistically higher than the Vmax for the dose response curve when gMc4r was expressed alone; also recorded: the amplitude of stimulation (Vmax) also increased for both ligands	no effect on the Vmax value	no effect, in either a positive or negative manner, on the sensitivity of gMc1r	activation of gMc2r expressed alone by hACTH(1–24) [19]: activation of gMc2r did not occur when the receptor was expressed alone; also recorded: did not result in activation of the receptor; also recorded: no activation when expressed alone; effect of cMrap1 co-expression on sensitivity to stimulation [20]: significantly increased the sensitivity; activation of gMc2r co-expressed with gMrap1 by hACTH(1–24) ([8]; Fig. 2A, CHO cells, CRE-Luciferase, 4 h at 37 °C, n = 3): obligatory requirement for co-expression with gMrap1 in order for the receptor to be activated by hACTH(1–24); also recorded: activation of the receptor was recovered; concentration at which activation reached saturation ([8]; Fig. 2B, CHO cells, 4 h at 37 °C): 10^−9 M; effect of gMrap1 co-expression on ligand sensitivity ([12]; listed as hACTH (1–24)): no effect either positive or negative on sensitivity; activation of gMc2r co-expressed with gMrap2 [21]: activation did not occur; also recorded: gMrap2 did not facilitate activation of gMc2r; activation of gMc2r co-expressed with gMrap2 ([21]; listed as hACTH (1–24)): there was no activation

Source: publication PMC7263024 (General and comparative endocrinology, 2019)
